Measured values from ChEMBL document CHEMBL1148443, “Importance of phenolic address groups in opioid kappa receptor selective antagonists” (J Med Chem, 2004).

Legend:
[1] = target: Kappa-type opioid receptor (Cavia porcellus, UniProt P41144); test: Binding affinity of compound for Opioid receptor kappa 1 was determined using [3H]U-69593 as radioligand from guinea pig caudate
In short: (§1)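 Competitive binding assays. Mu and delta receptors came from rat brain membranes. Kappa receptors came from guinea pig caudate membranes.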

[2] = target: Delta-type opioid receptor (Rattus norvegicus, UniProt P33533); test: Binding affinity of compound for opioid receptor delta 1 was determined using [3H]DADLE as radioligand from rat brain tissue
In short: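 Competitive binding assays. Mu and delta receptors came from rat brain membranes. Kappa receptors came from guinea pig caudate membranes. Test compounds displaced the receptor-selective radioligand.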

[3] = target: Opioid receptors; delta & kappa (Homo sapiens) (UniProt P41145+P41143); test: Selectivity of compound for delta opioid receptor to that of kappa opioid receptor; assay type: protein assay
[4] = target: Opioid receptors; mu & kappa (Homo sapiens) (UniProt P41145+P35372); test: Selectivity of compound for mu opioid receptor to that of kappa opioid receptor; assay type: protein assay
Mu-type opioid receptor = Mu-type opioid receptor (Rattus norvegicus, UniProt P33535); test: Binding affinity of compound for Opioid receptor mu 1 was determined using [3H]DAMGO as radioligand from rat brain tissue; in short: as §1
Cavia porcellus [5] = species: Cavia porcellus; test: Functional antagonism was obtained by the ability of compound to inhibit stimulation of [35S]GTP gamma S binding produced by selective agonists U69,593 in guinea pig caudate membranes
Cavia porcellus [6] = species: Cavia porcellus; test: Functional antagonism was obtained by the ability of compound to inhibit stimulation of [35S]GTP gamma S binding produced by selective agonists SNC-80 in guinea pig caudate membranes
Cavia porcellus [7] = species: Cavia porcellus; test: Functional antagonism was obtained by the ability of compound to inhibit stimulation of [35S]GTP gamma S binding produced by selective agonists DAMGO in guinea pig caudate membranes

Opioid receptors; mu & kappa (Homo sapiens), sequence (P35372 whole entry, looked up): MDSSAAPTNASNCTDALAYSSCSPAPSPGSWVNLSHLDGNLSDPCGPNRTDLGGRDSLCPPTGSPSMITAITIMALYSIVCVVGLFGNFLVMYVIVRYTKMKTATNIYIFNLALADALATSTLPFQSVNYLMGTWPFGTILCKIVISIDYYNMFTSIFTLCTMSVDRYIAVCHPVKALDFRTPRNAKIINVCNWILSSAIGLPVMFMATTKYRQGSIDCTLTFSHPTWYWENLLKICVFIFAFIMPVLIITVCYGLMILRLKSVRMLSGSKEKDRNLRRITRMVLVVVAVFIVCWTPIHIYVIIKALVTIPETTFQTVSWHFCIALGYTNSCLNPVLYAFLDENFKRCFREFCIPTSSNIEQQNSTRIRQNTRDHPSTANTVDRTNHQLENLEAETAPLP
Opioid receptors; mu & kappa (Homo sapiens), sequence (P41145 whole entry, looked up): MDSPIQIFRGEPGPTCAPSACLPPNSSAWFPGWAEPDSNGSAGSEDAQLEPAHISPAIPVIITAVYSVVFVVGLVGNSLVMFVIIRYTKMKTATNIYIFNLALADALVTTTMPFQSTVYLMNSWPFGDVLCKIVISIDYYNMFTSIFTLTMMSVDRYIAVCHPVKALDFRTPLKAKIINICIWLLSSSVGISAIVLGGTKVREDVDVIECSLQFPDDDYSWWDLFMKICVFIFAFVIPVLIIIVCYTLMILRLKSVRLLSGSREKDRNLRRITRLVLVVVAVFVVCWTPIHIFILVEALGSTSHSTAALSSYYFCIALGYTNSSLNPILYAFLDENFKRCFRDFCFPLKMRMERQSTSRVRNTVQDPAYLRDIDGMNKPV
Opioid receptors; delta & kappa (Homo sapiens), sequence (P41143 whole entry, looked up): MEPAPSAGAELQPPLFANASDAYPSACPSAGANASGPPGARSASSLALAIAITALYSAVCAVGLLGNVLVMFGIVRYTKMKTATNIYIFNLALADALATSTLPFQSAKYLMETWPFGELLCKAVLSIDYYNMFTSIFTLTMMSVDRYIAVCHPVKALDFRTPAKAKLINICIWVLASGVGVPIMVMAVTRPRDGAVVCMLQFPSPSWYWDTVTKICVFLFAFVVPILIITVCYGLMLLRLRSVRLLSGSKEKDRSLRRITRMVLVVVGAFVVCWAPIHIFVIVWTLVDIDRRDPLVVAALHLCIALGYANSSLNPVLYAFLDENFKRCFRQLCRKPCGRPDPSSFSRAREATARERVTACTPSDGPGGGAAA
Opioid receptors; delta & kappa (Homo sapiens), sequence (P41145 whole entry, looked up): as the sequence (P41145 whole entry, looked up) above
Delta-type opioid receptor, sequence (P33533 whole entry): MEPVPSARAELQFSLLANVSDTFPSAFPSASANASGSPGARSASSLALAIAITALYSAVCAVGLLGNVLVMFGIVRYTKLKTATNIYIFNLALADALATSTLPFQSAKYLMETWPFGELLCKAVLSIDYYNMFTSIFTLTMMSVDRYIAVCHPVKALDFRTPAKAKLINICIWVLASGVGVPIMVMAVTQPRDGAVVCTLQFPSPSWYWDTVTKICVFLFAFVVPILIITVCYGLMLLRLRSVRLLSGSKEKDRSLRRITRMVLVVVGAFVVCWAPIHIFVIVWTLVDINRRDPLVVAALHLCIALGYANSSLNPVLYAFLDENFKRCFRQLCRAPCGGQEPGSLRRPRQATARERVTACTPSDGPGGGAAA
Kappa-type opioid receptor, sequence (P41144 whole entry): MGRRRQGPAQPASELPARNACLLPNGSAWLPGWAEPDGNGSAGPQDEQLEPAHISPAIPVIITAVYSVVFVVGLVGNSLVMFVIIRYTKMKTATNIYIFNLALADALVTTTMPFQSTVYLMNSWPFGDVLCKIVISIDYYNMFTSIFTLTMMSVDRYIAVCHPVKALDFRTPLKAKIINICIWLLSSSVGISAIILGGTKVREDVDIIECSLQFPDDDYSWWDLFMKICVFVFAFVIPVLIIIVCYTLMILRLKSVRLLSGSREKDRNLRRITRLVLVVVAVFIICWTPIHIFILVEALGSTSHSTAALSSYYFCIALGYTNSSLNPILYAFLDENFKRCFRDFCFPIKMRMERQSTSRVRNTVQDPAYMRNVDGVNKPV
Mu-type opioid receptor, sequence (P33535 whole entry): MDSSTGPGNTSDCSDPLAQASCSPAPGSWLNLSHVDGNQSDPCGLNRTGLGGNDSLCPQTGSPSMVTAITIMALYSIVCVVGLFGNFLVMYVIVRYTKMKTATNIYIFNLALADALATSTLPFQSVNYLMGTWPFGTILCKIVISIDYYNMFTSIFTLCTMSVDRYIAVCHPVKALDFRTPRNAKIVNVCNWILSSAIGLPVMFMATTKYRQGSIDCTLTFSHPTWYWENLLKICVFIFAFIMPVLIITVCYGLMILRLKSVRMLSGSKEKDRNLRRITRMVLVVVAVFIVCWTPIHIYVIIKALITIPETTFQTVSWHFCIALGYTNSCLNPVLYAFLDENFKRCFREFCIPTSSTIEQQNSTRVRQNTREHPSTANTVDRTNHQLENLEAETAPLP

| SMILES | Ki [1] [nM] | Ki [2] [nM] | Selectivity [3] | Selectivity [4] | Ki (Mu-type opioid receptor) [nM] | Ki (Cavia porcellus [5]) [nM] | Ki (Cavia porcellus [6]) [nM] | Ki (Cavia porcellus [7]) [nM] |
| --- | --- | --- | --- | --- | --- | --- | --- | --- |
| Oc1ccc2c3c1O[C@H]1c4[nH]c5c(c4C[C@@]4(O)[C@@H](C2)N(CC2CC2)CC[C@]314)C[C@@]1(O)[C@H]2Cc3ccc(O)c4c3[C@@]1(CCN2CC1CC1)[C@H]5O4 [NORBINALTORPHIMINE] | 1.33 | 111 | – | – | – | – | – | – |
| CC(C)[C@@H](CN1CC[C@@](C)(c2cccc(O)c2)[C@@H](C)C1)NC(=O)CCc1ccccc1 | 446 | > 5050 | 11 | 2 | 946 | – | – | – |
| CC(C)[C@@H](CN1CC[C@@](C)(c2cccc(O)c2)[C@@H](C)C1)NC(=O)[C@H]1Cc2ccccc2CN1 | – | – | > 2330 | 369 | – | 11.5 | 213 | 68.6 |
| CC(C)[C@@H](CN1CC[C@@](C)(c2cccc(O)c2)[C@@H](C)C1)NC(=O)[C@H]1Cc2ccc(O)cc2CN1 [JDTIC] | – | – | 940 | 12 | – | 0.02 | > 300 | 2.16 |
| CC(C)[C@@H](CN1CC[C@@](C)(c2cccc(O)c2)[C@@H](C)C1)NC(=O)CCc1ccc(O)cc1 | – | – | > 885 | 45 | – | 4.7 | 450 | 7.25 |
| Oc1ccc2c3c1O[C@H]1c4[nH]c5c(c4C[C@@]4(O)[C@@H](C2)N(CC2CC2)CC[C@]314)C[C@@]1(O)[C@H]2Cc3ccc(O)c4c3[C@@]1(CCN2CC1CC1)[C@H]5O4 (relative stereo) [NORBINALTORPHIMINE] | – | – | – | – | – | 0.038 | – | 16.7 |
